Measurements published in PubChem BioAssay AID504676 (Southern Research Specialized Biocontainment Screening …, 2011).

Test system: E. coli EV36 K1 capsule, T7 phage lysis, OD600
Experiment: capsule removal specificity in E. coli EV36 – T7 phage, EV36 K1:K-12 hybrid, OD600, set 3, selectivity assay for bacterial capsule biogenesis inhibitor project, dose response (AID 504676)
How it was run: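 System: E. coli EV36 K1/K-12 hybrid bacteria / Repeats: four replicate wells / Schedule: 1.5 h pre-phage compound exposure, 3 h post-infection, 37 °C shaking / Evaluation: lysis by OD600 decrease after T7 infection / Technique: OD600 absorbance / Medium: LB growth medium / Doses: dose series from 0.39 to 100 µM final, 1% DMSO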

IC50 [µM] | SMILES
22.9 | COc1ccc2nc(NC(=O)c3ccco3)sc2c1
5.9 | COc1ccc2nc(NC(=O)c3cccs3)sc2c1
